ChEMBL document CHEMBL4308891, “Small molecules inhibit ex vivo tumor growth in bone” (Bioorg Med Chem, 2018)
Active and inactive are the calls of the source. No cut-off for these calls is given here.

Tests used:
[1] = test system: MDA-MB-231; assay: Antiinvasive activity in human MDA-MB-231 cells assessed as inhibition of cell invasion at 5 uM by boyden chamber method relative to control; format: functional
[2] = test system: MDA-MB-231; assay: (§1) Ex vivo antitumor activity against human MDA-MB-231 cells co-cultured with neonatal Swiss mouse bone in BGJb medium assessed as inhibition of tumor growth at 5 uM administered simultaneously with cancer cells measured on day 5 post treatment by Gaussia luciferase reporter gene assay relative to control; format: functional
In short: (§2)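 Calvariae from […] Swiss mouse pups were punched into 4 or 5 mm disks. Each was seeded with 1 x 10^4 tumor cells (lentiviral secreted Gaussia luciferase/GFP-blasticidin, FACS-sorted GFP+) in BGJb plus 10% fetal calf serum at 37°C, 5% CO2. After 24 h bones moved to fresh wells; medium changed every 2 days. Conditioned-medium luciferase read as RLU. Biological triplicate, mean ± SD, Welch's t-test.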

[3] = test system: MDA-MB-231; assay: as §1, with “day 7” for “day 5”; format: functional; in short: as §2
[4] = test system: MDA-MB-231; assay: (§3) Ex vivo antitumor activity against human MDA-MB-231 cells co-cultured with neonatal Swiss mouse bone in BGJb medium assessed as inhibition of tumor growth at 5 uM administered on day 2 post cancer cells addition measured on day 5 post treatment by Gaussia luciferase reporter gene assay relative to control; format: functional; in short: as §2
[5] = test system: MDA-MB-231; assay: as §3, with “day 7” for “day 5”; format: functional; in short: as §2
[6] = test system: MDA-MB-231; assay: Antiinvasive activity in human MDA-MB-231 cells by boyden chamber method; format: functional, cell-based
[7] = test system: MDA-MB-231; assay: Cytotoxicity against human MDA-MB-231 cells at 0.625 to 5 uM after 24 hrs; format: cell-based; conditions: mda-mb-231, 24 h
[8] = test system: U-87 MG; assay: Antiinvasive activity in human U87 cells at 5 uM by boyden chamber method; format: functional, cell-based; conditions: U-87MG ATCC
[9] = test system: NCI-H460; assay: Antiinvasive activity in human NCI-H460 cells at 5 uM by boyden chamber method; format: functional, cell-based
[10] = test system: MIA PaCa-2; assay: Antiinvasive activity in human MIAPaCa2 cells at 5 uM by boyden chamber method; format: functional, cell-based
[11] = test system: U-87 MG; assay: Cytotoxicity against human U87 cells after 24 hrs; format: cell-based; conditions: u-87mg atcc
[12] = test system: NCI-H460; assay: Cytotoxicity against human NCI-H460 cells after 24 hrs; format: cell-based; conditions: nci-h460, 24 h
[13] = test system: MIA PaCa-2; assay: Cytotoxicity against human MIAPaCa2 cells after 24 hrs; format: cell-based; conditions: mia paca-2, 24 h
[14] = test system: MDA-MB-231; assay: Antimigratory activity in human MDA-MB-231 cells at 10 uM after 9 hrs by wound healing assay; format: functional, cell-based
In short: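 Confluent monolayers in 12-well plates were scratched with a micropipette tip, washed, then cultured in complete medium with compound. Gap width between wound edges was measured by microscopy in three random regions right after wounding and at 6 and 9 h.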

[15] = Inhibition of angiogenesis in human HRMEC assessed as inhibition of endothelial cell tube formation up to 10 uM after 8 hrs by microscopic analysis
In short: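 Primary human retinal microvascular endothelial cells were grown on Matrigel in complete medium for 8 h, then tubule formation was measured. Significance was assessed by ANOVA.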

[16] = test system: MDA-MB-231; assay: Cytotoxicity against human MDA-MB-231 cells at 12.5 uM after 3 days by MTS assay; format: cell-based; conditions: mda-mb-231, 72 h
[17] = test system: Bone; assay: Down regulation of TRAP expression in neonatal Swiss mouse calvariae bone co-cultured with human MDA-MB-231 cells measured on day 7 post treatment by SYBR green-dye based RT-qPCR analysis; format: functional, tissue-based; conditions: Bone element
In short: (§4)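 Calvarial disk cultures ([…] Swiss pups) in BGJb plus 10% fetal calf serum were PBS-washed at day 7 and bead-homogenized in Qiazol. Aqueous-phase RNA was isolated, reverse-transcribed and run in triplicate real-time PCR with species-specific primers. Expression was normalized to ribosomal protein L32 mRNA. n = 3 or 4 cultures, ANOVA.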

[18] = test system: Bone; assay: Down regulation of RANKL expression in neonatal Swiss mouse calvariae bone co-cultured with human MDA-MB-231 cells measured on day 7 post treatment by SYBR green-dye based RT-qPCR analysis; format: functional, tissue-based; conditions: Bone element; in short: as §4
[19] = test system: Bone; assay: Effect on Col1A1 expression in neonatal Swiss mouse calvariae bone co-cultured with human MDA-MB-231 cells measured on day 7 post treatment by SYBR green-dye based RT-qPCR analysis; format: functional, tissue-based; conditions: Bone element; in short: as §4
[20] = test system: Bone; assay: Effect on osteocalcin expression in neonatal Swiss mouse calvariae bone co-cultured with human MDA-MB-231 cells measured on day 7 post treatment by SYBR green-dye based RT-qPCR analysis; format: functional, tissue-based; conditions: Bone element; in short: as §4
[21] = test system: MDA-MB-231; assay: Effect on ICAM expression in human MDA-MB-231 cells co-cultured with neonatal Swiss mouse calvariae bone measured on day 7 post treatment by SYBR green-dye based RT-qPCR analysis; format: functional, cell-based; in short: as §4
[22] = test system: MDA-MB-231; assay: Down regulation of ENPP1 expression in human MDA-MB-231 cells co-cultured with neonatal Swiss mouse calvariae bone measured on day 7 post treatment by SYBR green-dye based RT-qPCR analysis relative to control; format: functional; in short: as §4
[23] = test system: MDA-MB-231; assay: Effect on CTGF expression in human MDA-MB-231 cells co-cultured with neonatal Swiss mouse calvariae bone measured on day 7 post treatment by SYBR green-dye based RT-qPCR analysis; format: functional, cell-based; in short: as §4
[24] = test system: MDA-MB-231; assay: Effect on CCL2 expression in human MDA-MB-231 cells co-cultured with neonatal Swiss mouse calvariae bone measured on day 7 post treatment by SYBR green-dye based RT-qPCR analysis; format: functional, cell-based; in short: as §4
[25] = test system: MDA-MB-231; assay: Down regulation of IL11 expression in human MDA-MB-231 cells co-cultured with neonatal Swiss mouse calvariae bone measured on day 7 post treatment by SYBR green-dye based RT-qPCR analysis relative to control; format: functional; in short: as §4
[26] = test system: MDA-MB-231; assay: Down regulation of IL-8 expression in human MDA-MB-231 cells co-cultured with neonatal Swiss mouse calvariae bone measured on day 7 post treatment by SYBR green-dye based RT-qPCR analysis; format: functional, cell-based; in short: as §4
[27] = test system: MDA-MB-231; assay: Down regulation of FGF5 expression in human MDA-MB-231 cells co-cultured with neonatal Swiss mouse calvariae bone measured on day 7 post treatment by SYBR green-dye based RT-qPCR analysis; format: functional, cell-based; in short: as §4
[28] = test system: MDA-MB-231; assay: Upregulation of BCL2L1 expression in human MDA-MB-231 cells co-cultured with neonatal Swiss mouse calvariae bone measured on day 7 post treatment by SYBR green-dye based RT-qPCR analysis; format: functional, cell-based; in short: as §4
[29] = test system: MDA-MB-231; assay: Upregulation of Fas expression in human MDA-MB-231 cells co-cultured with neonatal Swiss mouse calvariae bone measured on day 7 post treatment by SYBR green-dye based RT-qPCR analysis; format: functional, cell-based; in short: as §4
[30] = test system: Bone; assay: Effect on TRAP expression in neonatal Swiss mouse calvariae bone measured on day 7 post treatment by SYBR green-dye based RT-qPCR analysis; format: functional, tissue-based; conditions: Bone element; in short: as §4
[31] = test system: Bone; assay: Effect on RANKL expression in neonatal Swiss mouse calvariae bone measured on day 7 post treatment by SYBR green-dye based RT-qPCR analysis; format: functional, tissue-based; conditions: Bone element; in short: as §4
[32] = test system: MDA-MB-231; assay: Down regulation of CCN3 expression in human MDA-MB-231 cells co-cultured with neonatal Swiss mouse calvariae bone measured on day 7 post treatment by SYBR green-dye based RT-qPCR analysis relative to control; format: functional; in short: as §4
[33] = test system: MDA-MB-231; assay: Down regulation of CDH11 expression in human MDA-MB-231 cells co-cultured with neonatal Swiss mouse calvariae bone measured on day 7 post treatment by SYBR green-dye based RT-qPCR analysis

COc1cccc(C2=NNC3C(=O)N(CCc4c[nH]c5ccccc45)C(c4cccc(F)c4)C23)c1 (stereo unspecified)
inhibition at 5 µM [1]: 90%
TGI [2]: Active
TGI [3]: >50%
TGI [4]: Active
TGI [5]: >50%

CCCN1N=C(c2ccc(Cl)cc2)C2C1C(=O)N(c1ccc(C)c(Br)c1)C2c1cccc(F)c1 (stereo unspecified)
inhibition at 5 µM [1]: > 70%
TGI [2]: Active
TGI [3]: Active
TGI [4]: Active
TGI [5]: Active

CC(C)N1N=C(c2ccc(Cl)cc2)C2C(c3cccc(F)c3)N(CCc3c[nH]c4ccccc34)C(=O)C21 (stereo unspecified)
inhibition at 5 µM [1]: > 70%
TGI [2]: Active
TGI [3]: 40%
TGI [4]: Active
TGI [5]: 40%

Cc1ccc(N2C(=O)C3NN=C(c4ccc(Cl)cc4)C3C2c2cccc(F)c2)cc1Br (stereo unspecified)
Activity [6]: Dose-dependent effect
IC50 [6]: 2900 nM
Activity [7]: Non-Toxic
Activity [8]: inactive
Activity [9]: inactive
Activity [10]: Active
Activity [11]: Non-Toxic
Activity [12]: Non-Toxic
Activity [13]: Non-Toxic
Activity [14]: inactive
Activity [15]: Not Active
inhibition at 5 µM [1]: > 70%
TGI [2]: 70%
TGI [3]: 60%
TGI [4]: 66%
TGI [5]: 47%
Activity [16]: Non-Toxic
Activity [17]: Active
Activity [18]: Active
Activity [19]: inactive
Activity [20]: inactive
Activity [21]: inactive
Activity [22]: 60%
Activity [23]: inactive
Activity [24]: inactive
Activity [25]: >80%
Activity [26]: Active
Activity [27]: inactive
Activity [28]: Active
Activity [29]: Active

O=C1C2NN=C(c3ccc(Cl)cc3)C2C(c2cccc(F)c2)N1Cc1c[nH]c2ccccc12 (stereo unspecified)
inhibition at 5 µM [1]: 20%
TGI [2]: Active
TGI [3]: Active
TGI [4]: Active
TGI [5]: Active

O=C1C2NN=C(c3ccc(Cl)cc3)C2C(c2cccc(F)c2)N1CCc1c[nH]c2ccccc12 (stereo unspecified)
Activity [6]: Dose-dependent effect
IC50 [6]: 2600 nM
Activity [7]: Non-Toxic
Activity [8]: inactive
Activity [9]: inactive
Activity [10]: Active
Activity [11]: Non-Toxic
Activity [12]: Non-Toxic
Activity [13]: Non-Toxic
Activity [14]: inactive
Activity [15]: Not Active
inhibition at 5 µM [1]: > 70%
TGI [2]: 70%
TGI [3]: 60%
TGI [4]: 53%
TGI [5]: 36%
Activity [16]: Non-Toxic
Activity [17]: Active
Activity [18]: Active
Activity [19]: inactive
Activity [20]: inactive
Activity [30]: inactive
Activity [31]: Active
Activity [21]: inactive
Activity [22]: 90%
Activity [23]: inactive
Activity [32]: 90%
Activity [24]: inactive
Activity [26]: Active
Activity [27]: inactive
Activity [28]: Active
Activity [29]: Active
Activity [33]: Active

O=C1C2NN=C(c3ccc(Cl)cc3)C2C(c2cccc(F)c2)N1CCc1cccnc1 (stereo unspecified)
inhibition at 5 µM [1]: 40%
TGI [2]: Active
TGI [3]: Active
TGI [4]: Active
TGI [5]: Active

Cc1ccc(N2C(=O)C3C(C(c4ccc(Cl)cc4)=NN3C)C2c2cccc(F)c2)cc1Br (stereo unspecified)
inhibition at 5 µM [1]: > 70%
TGI [2]: Active
TGI [3]: Active
TGI [4]: Active
TGI [5]: Active

O=C1C2NN=C(c3ccc(Cl)cc3)C2C(c2ccc(C(F)(F)F)cc2)N1CCc1c[nH]c2ccccc12 (stereo unspecified)
inhibition at 5 µM [1]: 90%
TGI [2]: Active
TGI [3]: Active
TGI [4]: Active
TGI [5]: Active

Cc1ccc(N2C(=O)C3C(C(c4ccc(Cl)cc4)=NN3C(C)C)C2c2cccc(F)c2)cc1Br (stereo unspecified)
TGI [2]: Active
TGI [3]: Active
TGI [4]: Active
TGI [5]: Active

Cc1ccc(N2C(=O)C3NN=C(c4ccc(Cl)cc4)C3C2c2cccc(C(F)(F)F)c2)cc1Br (stereo unspecified)
inhibition at 5 µM [1]: > 70%
TGI [2]: Active
TGI [3]: Active
TGI [4]: Active
TGI [5]: Active

O=C1C2C(C(c3ccc(Cl)cc3)=NN2C2CCCCC2)C(c2cccc(F)c2)N1CCc1c[nH]c2ccccc12 (stereo unspecified)
inhibition [1]: inactive
TGI [2]: Active
TGI [3]: Active
TGI [4]: Active
TGI [5]: Active

O=C1C2NN=C(c3ccc(Cl)cc3)C2C(c2cccc(F)c2)N1c1cccc(Br)c1 (stereo unspecified)
inhibition at 5 µM [1]: > 70%
TGI [2]: Active
TGI [3]: Active
TGI [4]: Active
TGI [5]: Active

COc1ccc(N2C(=O)C3NN=C(c4ccc(Cl)cc4)C3C2c2cccc(F)c2)cn1 (stereo unspecified)
TGI [2]: Active
TGI [3]: Active
TGI [4]: Active
TGI [5]: Active
